Experimental data reported in ChEMBL document CHEMBL4665761, “Optimizing the Benefit/Risk of Acetyl-CoA Carboxylase Inhibitors through Liver Targeting” (J Med Chem, 2020).

Columns and labels:
[1] = AUC (0 to 24 hrs) in Wistar-Hannover rat plasma at 1 mg/kg, iv and measured up to 24 hrs by LC/MS-MS analysis; type: ADME, organism-based; parameters: route intravenous, dose 1 mg/kg, time <=24
Outline: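 Male Wistar-Hannover rats (240–350 g) with jugular vein cannulas were given 1 mg/kg IV at 2 mL/kg. Vehicle, depending on compound, was 10% DMSO/90% of 20% sulfobutylether-β-cyclodextrin in water or 10% DMSO/30% PEG400/60% water. AUC0–24 came from plasma concentration–time data by the linear trapezoidal rule, averaged for n = 2. Lower detection limit was 1 ng/mL.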

[2] = Apparent volume of distribution at steady state in Wistar-Hannover rat plasma at 1 mg/kg, iv and measured up to 24 hrs by LC/MS-MS analysis; type: ADME, organism-based; settings: read-out: Vdss(app)
Outline: (§1)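 Male Wistar-Hannover rats (240–350 g) with jugular vein cannulas, dosed 1 mg/kg IV (2 mL/kg) or PO. IV vehicle was 10% DMSO/90% of 20% sulfobutylether-β-cyclodextrin in water, or 10% DMSO/30% PEG400/60% water. Plasma was analysed by LC-MS/MS. Parameters come from plasma concentration–time data, n = 2: Cmax observed directly, AUC0-24 by the linear trapezoidal rule, CL = IV dose/AUC, Vss = dose/(AUC × elimination rate constant).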

Acetyl-CoA carboxylase 2 = Acetyl-CoA carboxylase 2 (Homo sapiens, UniProt O00763); experiment: Inhibition of recombinant human ACC2 using acetyl coA as substrate incubated for 1 hr by transcreener fluorescence polarization assay
Outline: (§2)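 Recombinant human enzyme, Transcreener assay run per an earlier protocol. IC50 is the geometric mean of at least three replicates, also given as pIC50 ± SD.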

[3] = Half life in Wistar-Hannover rat plasma at 1 mg/kg, iv and measured up to 24 hrs by LC/MS-MS analysis; type: ADME, organism-based; outline: as §1
[4] = Metabolic intrinsic clearance in human hepatocytes assessed per million cells incubated for 2 hrs; type: ADME, cell-based, Hepatocyte; settings: read-out: CLH
Outline: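 Cryopreserved human hepatocytes incubated for 2 h. In vitro half-lives scaled to intrinsic clearance, expressed per 10^6 cells.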

[5] = Clearance in Wistar-Hannover rat plasma at 1 mg/kg, iv and measured up to 24 hrs by LC/MS-MS analysis; type: ADME, organism-based; outline: as §1
[6] = Apparent permeability in MCDKII-LE cells at 2 uM incubated for 30 mins; type: ADME, cell-based, Canis lupus familiaris, MDCKII-LE; settings: dog, MDCK
Outline: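 MDCK-LE (low-efflux) cell monolayers with a 30 min pre-incubation. Read-out is apparent passive permeability (Papp, 10^-6 cm/s).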

Rattus norvegicus = organism: Rattus norvegicus; experiment: Fraction unbound in rat plasma by equilibrium dialysis method
[7] = Octanol-water partition coefficient, logD of compound at pH 7.4 at 0.5 to 2 mg incubated for 1 hr by HPLC based shake-flask method; type: physicochemical; settings: dose 0.5-2 mg
Outline: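 Shake-flask octanol/water partition at pH 7.4.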

Acetyl-CoA carboxylase 1 = Acetyl-CoA carboxylase 1 (Homo sapiens, UniProt Q13085); experiment: Inhibition of recombinant human ACC1 using acetyl coA as substrate incubated for 1 hr by transcreener fluorescence polarization assay; outline: as §2
[8] = Fraction unbound in rat liver by equilibrium dialysis method
OATP1B1 = target: T1, OATP1B1 (Homo sapiens, UniProt Q9Y6L6); experiment: Substrate activity at human OATP1B1 stably expressed in HEK293 cells assessed as ratio of total to passive cellular uptake at 1 uM incubated for 5 mins by LC/MS-MS analysis; type: ADME, cell-based; settings: HEK293 cells stably expressing human OATP1B1
T1 sequence (Q9Y6L6 whole entry): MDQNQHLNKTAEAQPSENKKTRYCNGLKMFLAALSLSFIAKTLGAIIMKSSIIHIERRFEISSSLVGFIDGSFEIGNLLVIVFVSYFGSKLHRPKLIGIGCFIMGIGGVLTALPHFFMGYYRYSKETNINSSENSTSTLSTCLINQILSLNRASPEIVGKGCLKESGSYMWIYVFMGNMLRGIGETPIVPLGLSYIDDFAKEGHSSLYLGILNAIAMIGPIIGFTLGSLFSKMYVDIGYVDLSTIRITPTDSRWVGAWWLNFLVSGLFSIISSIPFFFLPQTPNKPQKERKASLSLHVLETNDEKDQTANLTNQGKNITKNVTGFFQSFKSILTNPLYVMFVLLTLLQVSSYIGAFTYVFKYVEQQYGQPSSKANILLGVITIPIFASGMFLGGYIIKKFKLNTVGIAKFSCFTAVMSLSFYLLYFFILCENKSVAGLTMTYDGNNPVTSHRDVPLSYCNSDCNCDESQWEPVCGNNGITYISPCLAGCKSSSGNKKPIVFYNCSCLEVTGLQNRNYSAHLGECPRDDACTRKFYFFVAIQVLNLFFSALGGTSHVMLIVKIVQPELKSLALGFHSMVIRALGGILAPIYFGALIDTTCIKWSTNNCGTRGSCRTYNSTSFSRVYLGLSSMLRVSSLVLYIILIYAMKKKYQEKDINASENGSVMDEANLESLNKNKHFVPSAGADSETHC
Outline: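 Transfected versus parental HEK293 cells exposed at 1 µM for 5 min at 37 °C. Ratio is total (transfected) over passive (parental) uptake; >2 denotes substrate.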

[9] = target: Organic anion transporter 3 (Homo sapiens, UniProt Q8TCC7); experiment: Inhibition of human SLC22A8 expressed in HEK293 cells in presence of para-aminohippuric acid/metformin; type: cell-based
[10] = Drug uptake in human hepatocytes assessed as active uptake intrinsic clearance at 1 uM up to 15 mins by LC-MS/MS analysis; type: ADME, cell-based, Hepatocyte; settings: 0.25 h
CHO = experiment: Genotoxicity in CHO cells by micronucleus test; type: toxicity, cell-based, Cricetulus griseus; settings: chinese hamster
Outline: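 In vitro micronucleus assay in Chinese hamster ovary or TK6 cells, run with and without metabolic activation by aroclor-induced rat liver S9 fraction plus NADPH.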

Chain of Acetyl-CoA carboxylase 2 (O00763 whole entry): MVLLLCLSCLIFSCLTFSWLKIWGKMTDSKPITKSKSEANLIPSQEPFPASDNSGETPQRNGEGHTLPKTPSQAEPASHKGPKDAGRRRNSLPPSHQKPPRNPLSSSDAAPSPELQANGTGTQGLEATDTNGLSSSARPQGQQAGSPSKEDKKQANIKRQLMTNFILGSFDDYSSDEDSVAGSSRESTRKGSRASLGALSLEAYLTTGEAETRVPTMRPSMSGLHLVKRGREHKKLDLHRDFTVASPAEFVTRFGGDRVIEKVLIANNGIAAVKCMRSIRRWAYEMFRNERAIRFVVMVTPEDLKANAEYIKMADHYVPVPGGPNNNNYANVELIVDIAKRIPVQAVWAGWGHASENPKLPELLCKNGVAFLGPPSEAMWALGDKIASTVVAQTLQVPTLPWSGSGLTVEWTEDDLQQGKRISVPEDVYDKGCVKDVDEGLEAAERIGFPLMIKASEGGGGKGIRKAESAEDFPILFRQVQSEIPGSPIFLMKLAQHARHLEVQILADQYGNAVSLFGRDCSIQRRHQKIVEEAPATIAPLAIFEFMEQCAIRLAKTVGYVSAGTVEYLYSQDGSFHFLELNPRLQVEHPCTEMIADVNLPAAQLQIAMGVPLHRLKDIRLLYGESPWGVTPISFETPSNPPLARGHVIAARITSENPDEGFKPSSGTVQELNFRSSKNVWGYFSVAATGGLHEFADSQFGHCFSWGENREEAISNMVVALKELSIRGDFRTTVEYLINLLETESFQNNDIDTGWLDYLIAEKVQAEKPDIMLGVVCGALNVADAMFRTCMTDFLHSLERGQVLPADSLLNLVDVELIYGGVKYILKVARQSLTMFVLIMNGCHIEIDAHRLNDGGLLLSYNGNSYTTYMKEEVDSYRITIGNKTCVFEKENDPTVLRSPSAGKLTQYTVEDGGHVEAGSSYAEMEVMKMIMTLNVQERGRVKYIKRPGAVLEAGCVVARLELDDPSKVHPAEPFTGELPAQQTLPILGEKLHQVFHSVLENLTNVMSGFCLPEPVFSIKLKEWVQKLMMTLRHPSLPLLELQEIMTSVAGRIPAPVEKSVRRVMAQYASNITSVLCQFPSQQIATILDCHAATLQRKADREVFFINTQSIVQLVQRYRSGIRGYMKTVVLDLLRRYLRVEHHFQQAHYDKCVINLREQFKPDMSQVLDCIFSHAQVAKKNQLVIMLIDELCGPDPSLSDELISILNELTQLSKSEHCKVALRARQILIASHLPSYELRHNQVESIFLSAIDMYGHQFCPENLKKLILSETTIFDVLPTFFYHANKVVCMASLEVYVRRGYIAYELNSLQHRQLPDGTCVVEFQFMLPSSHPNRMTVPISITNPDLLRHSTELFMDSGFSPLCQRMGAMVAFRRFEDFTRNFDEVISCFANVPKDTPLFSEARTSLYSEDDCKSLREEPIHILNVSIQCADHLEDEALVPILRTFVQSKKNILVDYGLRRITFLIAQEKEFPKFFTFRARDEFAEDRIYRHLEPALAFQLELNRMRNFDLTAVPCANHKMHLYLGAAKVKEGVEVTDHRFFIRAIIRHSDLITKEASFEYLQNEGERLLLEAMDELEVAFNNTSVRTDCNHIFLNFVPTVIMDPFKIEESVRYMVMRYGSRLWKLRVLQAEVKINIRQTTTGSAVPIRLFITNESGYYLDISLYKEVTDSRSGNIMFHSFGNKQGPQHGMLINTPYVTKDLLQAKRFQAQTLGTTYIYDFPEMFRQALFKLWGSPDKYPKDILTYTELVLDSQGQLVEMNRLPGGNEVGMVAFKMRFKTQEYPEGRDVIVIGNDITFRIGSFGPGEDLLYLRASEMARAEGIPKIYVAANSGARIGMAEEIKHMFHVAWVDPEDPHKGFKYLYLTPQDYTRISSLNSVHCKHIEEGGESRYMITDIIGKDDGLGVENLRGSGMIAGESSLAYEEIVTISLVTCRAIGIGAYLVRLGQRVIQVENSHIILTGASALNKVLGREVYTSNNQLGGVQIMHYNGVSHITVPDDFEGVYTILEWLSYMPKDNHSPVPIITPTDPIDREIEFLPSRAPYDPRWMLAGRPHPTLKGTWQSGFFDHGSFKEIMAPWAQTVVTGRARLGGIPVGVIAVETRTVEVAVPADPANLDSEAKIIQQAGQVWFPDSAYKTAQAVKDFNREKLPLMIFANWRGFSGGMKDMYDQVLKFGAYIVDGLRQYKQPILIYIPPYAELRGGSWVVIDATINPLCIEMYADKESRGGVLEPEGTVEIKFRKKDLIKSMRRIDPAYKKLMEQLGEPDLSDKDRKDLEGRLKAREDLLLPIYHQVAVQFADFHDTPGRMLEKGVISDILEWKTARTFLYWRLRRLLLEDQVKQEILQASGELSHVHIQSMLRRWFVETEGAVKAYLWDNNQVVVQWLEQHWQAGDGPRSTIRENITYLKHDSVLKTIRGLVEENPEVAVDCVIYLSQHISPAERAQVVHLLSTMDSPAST
Chain of Organic anion transporter 3 (Q8TCC7 whole entry): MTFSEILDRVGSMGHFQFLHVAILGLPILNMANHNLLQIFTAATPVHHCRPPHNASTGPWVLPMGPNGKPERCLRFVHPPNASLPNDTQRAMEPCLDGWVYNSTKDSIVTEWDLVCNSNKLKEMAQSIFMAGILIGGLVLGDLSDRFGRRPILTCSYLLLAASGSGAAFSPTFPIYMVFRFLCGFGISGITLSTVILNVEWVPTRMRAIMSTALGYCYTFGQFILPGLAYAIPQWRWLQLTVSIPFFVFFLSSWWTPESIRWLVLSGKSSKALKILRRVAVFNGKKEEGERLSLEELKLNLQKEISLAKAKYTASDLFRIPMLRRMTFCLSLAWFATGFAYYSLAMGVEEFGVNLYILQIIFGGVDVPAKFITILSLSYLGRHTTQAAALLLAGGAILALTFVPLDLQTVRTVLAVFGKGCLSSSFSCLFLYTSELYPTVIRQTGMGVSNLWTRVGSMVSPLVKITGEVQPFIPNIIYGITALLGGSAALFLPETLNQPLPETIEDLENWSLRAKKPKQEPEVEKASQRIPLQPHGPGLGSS

SMILES | AUC(0-t) [1] [ng·h/mL] | Vd [2] [L/kg] | IC50 (Acetyl-CoA carboxylase 2) [nM] | half-life [3] [h] | hepatocyte CLint [4] [µL/min/1e6 cells] | clearance [5] [mL/min/kg] | Papp at 0.5 h, 2 µM [6] [×10⁻⁶ cm/s] | fraction unbound (Rattus norvegicus) | logD at 1 h [7] | IC50 (Acetyl-CoA carboxylase 1) [nM] | fraction unbound [8] | uptake ratio at 5 min, 1 µM (OATP1B1) | IC50 [9] [nM] | CLH [10] [µL/min/mg] | Activity (CHO)
COc1cc(C(=O)N2CCC3(CC2)CC(=O)c2nn(C(C)(C)C)cc2O3)cc(-c2ccc(C(=O)O)cc2)n1 | 299 | 4.1 | 13 | 3.5 | < 3 | 54.5 | 2 | 0.17 | 0.5 | 22 | 0.07 | 5 |  |  | 
COc1cc(C(=O)N2CCC3(CC2)CC(=O)c2c(cnn2C(C)C)C3)cc(-c2ccc(C(=O)O)cc2)n1 [CLESACOSTAT] | 965 | 7.2 | 26 | 8.6 | < 3 | 16 | 14 | 0.0392 | 1.1 | 33 | 0.066 |  | > 30000 | 24 | Non-Toxic
